In ChEMBL document CHEMBL2406947, “Syntheses and evaluation of novel isoliquiritigenin derivatives as potential dual inhibitors for amyloid-beta aggregation and 5-lipoxygenase” (Eur J Med Chem, 2013) one finds IC50 and inhibition data, which are given here for 27 compounds.

The source made the active and inactive calls. The calls are words filed in the database; no cut-off is given here.

Assay [1] in a line: Cytotoxicity against human SH-SY5Y cells after 48 hrs by MTT assay. It is filed as cell-based. The procedure, abridged:
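SH-SY5Y cells grown in DMEM with 10% FBS, 1 mM glutamine, penicillin/streptomycin, 5% CO2, 37 °C; seeded 10,000 cells/well, treated after 24 h with 0-100 µM for 48 h; MTT (5 mg/mL stock) added for 4 h, formazan dissolved in DMSO, absorbance at 570 nm.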

Assay [2] has as its target T1, Amyloid-beta precursor protein (Homo sapiens, UniProt P05067). As to the kind of experiment: Inhibition of amyloid beta (1-42) self-mediated aggregation (unknown origin) after 5 days by thioflavin T fluorescence method.
Assay [3] in a line: Inhibition of potato 5-LOX using linoleic acid as substrate assessed as hydroperoxides production after 5 mins by enzyme immuno assay. On the set-up: species or system Solanum tuberosum.
The target in assay [4] is T1, Amyloid-beta precursor protein. As to the kind of experiment: Inhibition of amyloid beta (1 to 42) fibrilation (unknown origin) assessed as reduction in beta-sheet structure formation at 10 uM after 2 days by CD spectroscopy assay. Put shortly:
(§1)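 20 µM Aβ(1-42) incubated with or without 10 µM compound in 50 mM sodium phosphate pH 7.4 at 37 °C for 2 days; CD spectra recorded at 25 °C, 190-260 nm, 1 mm quartz cell, 0.5 nm bandwidth, 10 nm/min; background and compound spectra subtracted.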

For assay [5] the target is unchanged. Briefly: Inhibition of amyloid beta (1 to 42) fibrilation (unknown origin) assessed as reduction in […] structure formation at 10 uM after 2 days by CD spectroscopy assay. The procedure, abridged: as §1
For assay [6] the target is unchanged. As to the kind of experiment: Inhibition of amyloid beta (1 to 42) fibrilation (unknown origin) at 20 uM after 4 days by transmission electron microscopic analysis. The procedure, abridged: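 Aβ(1-42) at 40 µM final in 50 mM phosphate pH 7.4 incubated at 37 °C for 4 days with or without 20 µM compound; samples applied to carbon-coated grids, water-washed, negatively stained 1 min with 2% uranyl acetate, examined by transmission electron microscopy.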

T1 sequence (P05067 whole entry): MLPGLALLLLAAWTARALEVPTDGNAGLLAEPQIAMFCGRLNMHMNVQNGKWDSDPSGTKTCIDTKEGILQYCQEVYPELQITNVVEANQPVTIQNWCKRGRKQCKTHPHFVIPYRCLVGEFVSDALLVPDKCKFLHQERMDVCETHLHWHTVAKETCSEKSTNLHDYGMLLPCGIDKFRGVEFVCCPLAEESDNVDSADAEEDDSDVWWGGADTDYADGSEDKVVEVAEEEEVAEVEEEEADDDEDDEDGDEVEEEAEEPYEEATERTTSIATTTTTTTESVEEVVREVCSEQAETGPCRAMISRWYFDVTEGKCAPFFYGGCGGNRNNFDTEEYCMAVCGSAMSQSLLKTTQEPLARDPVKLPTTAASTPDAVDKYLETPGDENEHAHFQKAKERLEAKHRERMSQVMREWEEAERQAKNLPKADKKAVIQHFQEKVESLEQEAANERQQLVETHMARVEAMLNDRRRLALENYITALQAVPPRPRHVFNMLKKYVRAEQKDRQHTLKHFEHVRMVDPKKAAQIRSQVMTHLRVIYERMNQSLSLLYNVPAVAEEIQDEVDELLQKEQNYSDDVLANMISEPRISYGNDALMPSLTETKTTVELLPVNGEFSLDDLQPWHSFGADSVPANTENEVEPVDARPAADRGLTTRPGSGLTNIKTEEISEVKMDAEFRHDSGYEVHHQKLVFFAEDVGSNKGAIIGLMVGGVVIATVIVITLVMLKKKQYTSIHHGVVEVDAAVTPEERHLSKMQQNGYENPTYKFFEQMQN

As for `COc1ccc(C(=O)/C=C/c2ccc(C(=O)NC(C)C)cc2)c(O)c1`, the values for the IC50 in assay [1], in assay [2] and in assay [3] were above 100 µM, 17.8 µM and 22.1 µM, respectively.
In the same order, the values of `COc1ccc(C(=O)/C=C/c2ccc(C(=O)O)cc2)c(O)c1` are above 100 µM, 18.5 µM and 30.3 µM.
In the same order, the values of `COc1ccc(C(=O)/C=C/c2ccc(OCCCOc3ccccc3)c(OC)c2)c(O)c1` are above 100 µM, 10.9 µM and 13 µM.
`CCOCCCOc1ccc(/C=C/C(=O)c2ccc(OC)cc2O)cc1OC`: the IC50 was above 100 µM in assay [1], 5.8 µM in assay [2] and 12.4 µM in assay [3].
Take `COc1ccc(C(=O)/C=C/c2ccc(C(=O)N3CCOCC3)cc2)c(O)c1`: the values for the IC50 in assay [1], in assay [2] and in assay [3] were above 100 µM, 3.2 µM and 6.1 µM, respectively. The inhibition entry in assay [4] and in assay [6] was “Active” throughout. Besides, the inhibition entry in assay [5] is “inactive”.
As for `COc1ccc(C(=O)/C=C/c2ccc(OCc3ccccc3)cc2)c(O)c1`, the IC50 in assay [1] was above 100 µM; in assay [2], 7.8 µM; in assay [3], 10.2 µM.
Take `COC(=O)c1ccc(/C=C/C(=O)c2ccc(OC)cc2O)cc1`: the IC50 in assay [1] is above 100 µM; in assay [2], 23.8 µM; in assay [3], 35.8 µM.
In the same order, the values of `COc1ccc(C(=O)/C=C/c2ccc(C(=O)N3CCCCC3)cc2)c(O)c1` are above 100 µM, 5.9 µM and 6.8 µM.
On the same counts, the results for `COc1ccc(C(=O)/C=C/c2cc(OC)c(OC)c(OC)c2)c(O)c1` are above 100 µM, 9.7 µM and 10.3 µM.
Regarding `CC(Cc1ccc(O)c(O)c1)C(C)Cc1ccc(O)c(O)c1` (stereo unspecified) [NORDIHYDROGUAIARETIC ACID], the IC50 in assay [3] amounted to 12.4 µM.
Regarding `COc1ccc(C(=O)/C=C/c2ccc(C(=O)Nc3ccc(C)cc3C)cc2)c(O)c1`, the IC50 in assay [1] is above 100 µM; in assay [2], 8.3 µM; in assay [3], 16.3 µM.
In the same order, the values of `CCCNC(=O)c1ccc(/C=C/C(=O)c2ccc(OC)cc2O)cc1` are above 100 µM, 19.9 µM and 12.9 µM.
On the same counts, the results for `COc1ccc(C(=O)/C=C/c2ccc(C(=O)NCCc3ccccc3)cc2)c(O)c1` are above 100 µM, 19.1 µM and 14.2 µM.
In the same order, the values of `COc1ccc(/C=C/C(=O)c2ccc(OC)cc2O)cc1` are above 100 µM, 8.4 µM and 15.9 µM.
Consider `COc1ccc(C(=O)/C=C/c2ccc(C(=O)Nc3ccccc3O)cc2)c(O)c1`, for which the IC50 in assay [1] is above 100 µM; in assay [2], 10.1 µM; in assay [3] it was 16.5 µM.
On the same counts, the results for `CCOCCOc1ccc(/C=C/C(=O)c2ccc(OC)cc2O)cc1` are above 100 µM, 19.1 µM and 9.7 µM.
On the same counts, the results for `COc1ccc(C(=O)/C=C/c2ccc(C(=O)N(C)c3ccccc3)cc2)c(O)c1` are above 100 µM, 20.1 µM and 20.4 µM.
In the same order, the values of `COc1ccc(C(=O)/C=C/c2cc(OC)c(OC)cc2OC)c(O)c1` are above 100 µM, 10.2 µM and 14.1 µM.
Take `COc1ccc(C(=O)/C=C/c2cc(Br)c(OCc3ccccc3)c(OC)c2)c(O)c1`: the 50% inhibitory concentration (IC50) in assay [1] was above 100 µM; in assay [2], 12.5 µM; in assay [3], 11.6 µM.
In the same order, the values of `CCCCCCCCCCCCNC(=O)c1ccc(/C=C/C(=O)c2ccc(OC)cc2O)cc1` are above 100 µM, 15.9 µM and 15.7 µM.
In the same order, the values of `CCOCCOc1cccc(/C=C/C(=O)c2ccc(OC)cc2O)c1` are above 100 µM, 10.5 µM and 16.8 µM.
As for `COc1ccc(C(=O)/C=C/c2ccc(C(=O)Nc3ccccc3OC)cc2)c(O)c1`, the IC50 was above 100 µM in assay [1], 7.3 µM in assay [2] and 24.9 µM in assay [3].
On the same counts, the results for `COc1ccc(C(=O)/C=C/c2ccc(C(=O)NCc3ccccc3)cc2)c(O)c1` are above 100 µM, 18.9 µM and 18 µM.
Take `COc1ccc(C(=O)/C=C/c2ccc(C(=O)N3CCN(C)CC3)cc2)c(O)c1`: the IC50 in assay [1] is above 100 µM; in assay [2], 2.2 µM; in assay [3], 7.9 µM.
In the same order, the values of `COc1ccc(C(=O)/C=C/c2ccc(C(=O)N3CCCC3)cc2)c(O)c1` are above 100 µM, 14.6 µM and 10.5 µM.
On the same counts, the results for `COc1ccc(C(=O)/C=C/c2ccc(C(=O)Nc3cc([N+](=O)[O-])ccc3O)cc2)c(O)c1` are above 100 µM, 13.3 µM and 11.4 µM.
On to `O=C(/C=C/c1ccc(O)cc1)c1ccc(O)cc1O` [ISOLIQUIRITIGENIN], for which the results for the IC50 in assay [2] and in assay [3] were 19.7 µM and 18.6 µM, respectively.
